Consider four compounds from ChEMBL document CHEMBL1152672, “Side chain azasteroids and thiasteroids as sterol methyltransferase inhibitors in ergosterol biosynthesis” (2009).

Assay [1] deals with Yarrowia lipolytica. As to the kind of experiment: Antimicrobial activity against Yarrowia lipolytica after 48 hrs. In kind it is functional. A digest of the protocol:
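Broth dilution MIC per DIN 58940-84. Log-phase Y. lipolytica in yeast extract/peptone/glucose medium, counted against a 0.5 McFarland standard (A570) and seeded at 50,000 CFU/mL in 2 mL wells. Compounds added from ethanol; final concentrations 2 to 0.06125 µg/mL unless otherwise stated. Plates incubated 48 ± 2 h at 28 °C. MIC is the lowest concentration with no visible growth.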

The target in assay [2] is T1, Sterol 24-C-methyltransferase (Yarrowia lipolytica) (UniProt Q6C2D9).
T1 sequence (whole entry): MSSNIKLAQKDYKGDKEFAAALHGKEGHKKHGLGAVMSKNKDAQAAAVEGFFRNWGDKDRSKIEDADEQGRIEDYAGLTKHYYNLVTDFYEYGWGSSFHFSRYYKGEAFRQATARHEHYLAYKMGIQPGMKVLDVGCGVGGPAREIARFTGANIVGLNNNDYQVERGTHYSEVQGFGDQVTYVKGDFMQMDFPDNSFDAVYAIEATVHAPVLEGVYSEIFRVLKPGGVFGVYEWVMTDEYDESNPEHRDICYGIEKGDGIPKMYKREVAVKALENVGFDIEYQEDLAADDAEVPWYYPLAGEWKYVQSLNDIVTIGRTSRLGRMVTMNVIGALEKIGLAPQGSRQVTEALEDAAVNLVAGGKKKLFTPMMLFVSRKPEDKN
As to the kind of experiment: Inhibition of Yarrowia lipolytica 24-SMT assessed as dehydroergosterol-3-trimethylsilyl derivative at 1 ug/mL after 48 hrs by GC-MS analysis relative to untreated control. Also on record: scale not given: the % may be the effect or the level left. The gist of the method: (§1)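 Whole-cell sterol profiling. Y. lipolytica at 50,000 CFU/mL was exposed to compounds added from ethanol for 48 ± 2 h at 28 °C, and the MIC/2 and/or MIC/4 wells were used. Cells were pelleted and PBS-washed, then saponified in 1 M NaOH at 70 °C for 1 h. Sterols were extracted into TBME with a cholesterol internal standard and silylated to TMS ethers. GC-MS full scan, with each sterol given as % of total integrated quantifier-ion area.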

Assay [3] concerns the target T1, Sterol 24-C-methyltransferase (Yarrowia lipolytica). As to the kind of experiment: Inhibition of Yarrowia lipolytica 24-SMT assessed as cholesta-5,7,24-trien-3-trimethylsilyl derivative at 2 ug/mL after 48 hrs by GC-MS analysis relative to untreated control. On the set-up: scale not given: the % may be the effect or the level left. The gist of the method: as §1

Assay [4] has the same target. As to the kind of experiment: Inhibition of Yarrowia lipolytica 24-SMT assessed as cholesta-7,24-dien-3-trimethylsilyl derivative at 1 ug/mL after 48 hrs by GC-MS analysis relative to untreated control. On the set-up: scale not given: the % may be the effect or the level left. The gist of the method: as §1
The target is the same in assay [5]. The experiment in a line: Inhibition of Yarrowia lipolytica 24-SMT assessed as zymosterol-3-trimethylsilyl derivative level at 2 ug/mL after 48 hrs by GC-MS analysis relative to untreated control. On the set-up: scale not given: the % may be the effect or the level left. The gist of the method:
as §1

For assay [6] the target is unchanged. As to the kind of experiment: Inhibition of Yarrowia lipolytica 24-SMT assessed as dehydroergosterol-3-trimethylsilyl derivative at 2 ug/mL after 48 hrs by GC-MS analysis relative to untreated control. On the set-up: scale not given: the % may be the effect or the level left. The gist of the method: as §1
For assay [7] the target is unchanged. The experiment in a line: Inhibition of Yarrowia lipolytica 24-SMT assessed as 5-dehydroepisterol-3-trimethylsilyl derivative at 2 ug/mL after 48 hrs by GC-MS analysis relative to untreated control. On the set-up: scale not given: the % may be the effect or the level left. The gist of the method:
as §1

Assay [8] has the same target. The experiment in a line: Inhibition of Yarrowia lipolytica 24-sterol C-methyltransferase assessed as cholesta-5,7,24-trien-3-trimethylsilyl derivative at 1 ug/mL after 48 hrs by GC-MS analysis relative to untreated control. On the set-up: scale not given: the % may be the effect or the level left. A digest of the protocol: as §1
Assay [9] shares this target. As to the kind of experiment: Inhibition of Yarrowia lipolytica 24-sterol C-methyltransferase assessed as ergosterol-3-trimethylsilyl derivative level at 1 ug/mL after 48 hrs by GC-MS analysis relative to untreated control. Also on record: scale not given: the % may be the effect or the level left. The gist of the method: as §1
Assay [10] has the same target. The experiment in a line: Inhibition of Yarrowia lipolytica 24-sterol C-methyltransferase assessed as ergosterol-3-trimethylsilyl derivative level at 2 ug/mL after 48 hrs by GC-MS analysis relative to untreated control. Also on record: scale not given: the % may be the effect or the level left. A digest of the protocol: as §1
Assay [11] has the same target. The experiment in a line: Inhibition of Yarrowia lipolytica 24-SMT assessed as 5-dehydroepisterol-3-trimethylsilyl derivative at 1 ug/mL after 48 hrs by GC-MS analysis relative to untreated control. Also on record: scale not given: the % may be the effect or the level left. The gist of the method:
as §1

For assay [12] the target is unchanged. The experiment in a line: Inhibition of Yarrowia lipolytica 24-SMT assessed as cholesta-7,24-dien-3-trimethylsilyl derivative at 2 ug/mL after 48 hrs by GC-MS analysis relative to untreated control. Also on record: scale not given: the % may be the effect or the level left. The gist of the method:
as §1

Assay [13] has the same target. As to the kind of experiment: Inhibition of Yarrowia lipolytica 24-SMT assessed as zymosterol-3-trimethylsilyl derivative level at 0.1 ug/mL after 48 hrs by GC-MS analysis relative to untreated control. Also on record: scale not given: the % may be the effect or the level left. A digest of the protocol: as §1
The target is the same in assay [14]. As to the kind of experiment: Inhibition of Yarrowia lipolytica 24-SMT assessed as cholesta-5,7,24-trien-3-trimethylsilyl derivative at 0.1 ug/mL after 48 hrs by GC-MS analysis relative to untreated control. On the set-up: scale not given: the % may be the effect or the level left. The gist of the method:
as §1

Assay [15] has the same target. The experiment in a line: Inhibition of Yarrowia lipolytica 24-SMT assessed as 5-dehydroepisterol-3-trimethylsilyl derivative at 0.1 ug/mL after 48 hrs by GC-MS analysis relative to untreated control. On the set-up: scale not given: the % may be the effect or the level left. The gist of the method:
as §1

The target is the same in assay [16]. As to the kind of experiment: Inhibition of Yarrowia lipolytica 24-SMT assessed as dehydroergosterol-3-trimethylsilyl derivative at 0.1 ug/mL after 48 hrs by GC-MS analysis relative to untreated control. On the set-up: scale not given: the % may be the effect or the level left. The gist of the method: as §1
For assay [17] the target is unchanged. The experiment in a line: Inhibition of Yarrowia lipolytica 24-SMT assessed as lanosterol-3-trimethylsilyl derivative at 0.1 ug/mL after 48 hrs by GC-MS analysis relative to untreated control. Also on record: scale not given: the % may be the effect or the level left. A digest of the protocol:
as §1

Assay [18] has the same target. The experiment in a line: Inhibition of Yarrowia lipolytica 24-SMT assessed as cholesta-7,24-dien-3-trimethylsilyl derivative at 0.1 ug/mL after 48 hrs by GC-MS analysis relative to untreated control. Also on record: scale not given: the % may be the effect or the level left. A digest of the protocol: as §1
Assay [19] has the same target. The experiment in a line: Inhibition of Yarrowia lipolytica 24-SMT assessed as 5-dehydroepisterol-3-trimethylsilyl derivative at 0.06 ug/mL after 48 hrs by GC-MS analysis relative to untreated control. Also on record: scale not given: the % may be the effect or the level left. A digest of the protocol:
as §1

Assay [20] has the same target. As to the kind of experiment: Inhibition of Yarrowia lipolytica 24-sterol C-methyltransferase assessed as ergosterol-3-trimethylsilyl derivative level at 0.06 ug/mL after 48 hrs by GC-MS analysis relative to untreated control. Also on record: scale not given: the % may be the effect or the level left. A digest of the protocol:
as §1

Assay [21] shares this target. The experiment in a line: Inhibition of Yarrowia lipolytica 24-SMT assessed as zymosterol-3-trimethylsilyl derivative level at 0.06 ug/mL after 48 hrs by GC-MS analysis relative to untreated control. Also on record: scale not given: the % may be the effect or the level left. The gist of the method:
as §1

The target is the same in assay [22]. As to the kind of experiment: Inhibition of Yarrowia lipolytica 24-SMT assessed as cholesta-5,7,24-trien-3-trimethylsilyl derivative at 0.06 ug/mL after 48 hrs by GC-MS analysis relative to untreated control. Also on record: scale not given: the % may be the effect or the level left. The gist of the method:
as §1

Assay [23] has the same target. As to the kind of experiment: Inhibition of Yarrowia lipolytica 24-SMT assessed as cholesta-7,24-dien-3-trimethylsilyl derivative at 0.06 ug/mL after 48 hrs by GC-MS analysis relative to untreated control. On the set-up: scale not given: the % may be the effect or the level left. The gist of the method: as §1
The target is the same in assay [24]. As to the kind of experiment: Inhibition of Yarrowia lipolytica 24-SMT assessed as dehydroergosterol-3-trimethylsilyl derivative at 0.06 ug/mL after 48 hrs by GC-MS analysis relative to untreated control. On the set-up: scale not given: the % may be the effect or the level left. A digest of the protocol:
as §1

For assay [25] the target is unchanged. The experiment in a line: Inhibition of Yarrowia lipolytica 24-SMT assessed as 14-alpha-methylergosta-8,24(28)-dien-3beta,6alpha-di-trimethylsilyl derivative at 0.2 ug/mL after 48 hrs by GC-MS analysis relative to untreated control. On the set-up: scale not given: the % may be the effect or the level left. A digest of the protocol:
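Y. lipolytica whole cells, inoculated at 50,000 CFU/mL in yeast extract/peptone/glucose medium, exposed to compound (ethanol solution, 10 µL per 2 mL well), 48 ± 2 h, 28 °C. Wells at MIC/2 and/or MIC/4 pelleted, saponified in 1 M NaOH at 70 °C for 1 h, extracted with TBME and silylated. GC–MS with cholesterol internal standard. Each sterol given as percent of total integrated area; ethanol-only wells as control.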

Assay [26] has the same target. The experiment in a line: Inhibition of Yarrowia lipolytica 24-SMT assessed as lanosterol-3-trimethylsilyl derivative at 0.2 ug/mL after 48 hrs by GC-MS analysis relative to untreated control. Also on record: scale not given: the % may be the effect or the level left. The gist of the method: as §1
Assay [27] shares this target. The experiment in a line: Inhibition of Yarrowia lipolytica 24-SMT assessed as dehydroergosterol-3-trimethylsilyl derivative at 0.2 ug/mL after 48 hrs by GC-MS analysis relative to untreated control. Also on record: scale not given: the % may be the effect or the level left. A digest of the protocol: as §1
For assay [28] the target is unchanged. The experiment in a line: Inhibition of Yarrowia lipolytica 24-SMT assessed as ergosterol-3-trimethylsilyl derivative level at 0.2 ug/mL after 48 hrs by GC-MS analysis relative to untreated control. On the set-up: scale not given: the % may be the effect or the level left. A digest of the protocol:
as §1

Values after ≈ are worked out from the molar mass of the structure shown.

On to `C[C@H](CNCCN1CCCC1)[C@H]1CC[C@H]2C3=CC[C@H]4C[C@@H](O)CC[C@]4(C)[C@H]3CC[C@]12C`, for which, in assay [1], the minimal inhibitory concentration (MIC) was more than 2 µg/mL. Moreover, the Activity in assay [2] turned out to be 65.4%; in assay [3], 46.6%; in assay [4] it was 3.6%; in assay [5], 0.4%; in assay [6], 40.1%; in assay [7] it was 3.6%. For the same compound, the Activity came out at 24.3% in assay [8]; 1.7% in assay [9]; 3.3% in [10]; 4.8% in [11]; 6% in [12].
In assay [1], `CC(C)CNC[C@@H](C)[C@H]1CC[C@H]2C3=CC[C@H]4C[C@@H](O)CC[C@]4(C)[C@H]3CC[C@]12C` came in with an MIC of 0.25 µg/mL (≈ 0.645 µM). Also, the Activity amounted to 1.2% in assay [13]; 43.3% in assay [14]; 4.4% in assay [15]; 47.6% in assay [16]; 0.3% in assay [17]; 3.1% in assay [18].
On to `CCCCCNC[C@@H](C)[C@H]1CC[C@H]2C3=CC[C@H]4C[C@@H](O)CC[C@]4(C)[C@H]3CC[C@]12C`, for which the Activity in assay [19] was 3.8%; in [20], 4.9%; in assay [21], 0.4%; in assay [22] it was 20.4%; in [23], 1.6%; in assay [24] it was 68.9%. In assay [1], this compound returned a minimum inhibitory concentration (MIC) of 0.25 µg/mL (≈ 0.622 µM).
With `CC(=O)N1CCN(c2ccc(OCC3COC(Cn4ccnc4)(c4ccc(Cl)cc4Cl)O3)cc2)CC1` (stereo unspecified) [KETOCONAZOLE], the MIC in [1] was 0.5 µg/mL (≈ 0.941 µM). Moreover, the Activity in assay [25] is 2.4%; in assay [26], 28.9%; in [27], 59.1%; in assay [28] it was 9.6%.
